From PubChem BioAssay
Records with an inconclusive call do not appear.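 How the source made its calls, unless noted: active means viability at or below 27.92% in each of two runs, the all-compound median minus 4 SD; inconclusive means no clear call, values can overlap the other calls; inactive means the rest.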

Columns and labels:
[1] = S. cerevisiae growth inhibition in permissive medium (OD615), pilot counter-assay for S. cerevisiae lifespan shortening project, permissive growth control (AID 705;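 active means growth inhibition above 25% in both replicates, a cutoff set 3 SD above the mean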); conditions: OD615, 24 h, at 10 µM, hits give high values
Method in brief: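 System – S. cerevisiae with engineered DeaD lifespan system · Buffer or medium – SC raffinose/galactose permissive medium · Schedule – cells pre-grown 4 h, then 24 h compound exposure, 30 °C humidified · Technique – culture turbidity as optical density at 615 nm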

[2] = S. cerevisiae growth inhibition in restrictive medium, OD615, pilot screen, restrictive growth control, yeast lifespan reduction project (AID 706;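 active means growth inhibition above a set limit, 3 SD over mean compound inhibition, in both replicates, cut at about 43% in these data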;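 further: modified DeaD lifespan yeast strain shifted to restrictive glucose medium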); conditions: OD615, 48 h, at 10 µM, hits give high values
Method in brief: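 Material: engineered S. cerevisiae DeaD strain / Medium: glucose-based CSMM-D restrictive medium / Compound: single dose of 10 µM compound final, 0.25% DMSO / Timing: 4 h pre-incubation, 48 h exposure at 30 °C / Technique: OD615 absorbance reading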

[3] = doxorubicin toxicity protection in MRP-1 cells – H69AR cells, CellTiter-Glo, duplicate, MRP-1 activator project, pilot screen (AID 807;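 active means viability increase at or above a cutoff of the median across tested compounds plus 3 SD, cut at about 8.5% in these data, passing the limit was not always enough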;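 further: compound pretreatment 18-22 h then 72 h combined with doxorubicin; 0% = doxorubicin alone and 100% = vehicle without doxorubicin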); conditions: H69AR viability with doxorubicin, CellTiter-Glo luminescence; at 10 µM; hits give high values
[4] = viability of HCT116 without oncogenic beta-catenin – human colon tumor cells, pilot screen (AID 823;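 active means cell viability at or below a set limit in both duplicate runs, the limit being the all-compound median minus 4 SD, cut at about 23% in these data, passing the limit was not always enough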;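 further: 0% = wells killed by 20 µM Hyamine and 100% = untreated DMSO cell wells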); conditions: HCT116 beta-catenin knockout viability, CellTiter-Glo, 60 h; at 10 µM; hits give low values
[5] = viability of PTEN-null HCT116 cells – cell-based, HCT116 clonal line, CellTiter-Glo, pilot screen (AID 824); conditions: HCT116 PTEN-deleted viability, 60 h, at 10 µM, hits give low values;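 further: 0% = 20 µM Hyamine control and 100% = vehicle cell control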
[6] = RAM pathway blockade in budding yeast – dse1pr::URA3 reporter, 5-FOA selection, pilot screen (AID 869;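 active means inhibition over a set limit, the all-compound mean plus 3 SD, in both replicate runs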;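 further: 0% = DMSO wells with no growth and 100% = 10 µM 1-NA-PP1 with full growth; RAM network block rescues cells from 5-FOA so hits raise OD615 growth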); conditions: S. cerevisiae dse1pr::URA3 5-FOA growth, OD615, 2 d; at 10 µM; hits give high values; strain carries analog-sensitive mutant Cbk1 kinase
[7] = RAM signaling pathway blockade in yeast – S. cerevisiae, Pdr1DBD-CYC8 efflux-inhibited sensitized strain, primary screen (AID 1298;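 active means RAM network inhibition above 8.4% in each of two replicates, 3 SD over the compound average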;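 further: 0% = DMSO untreated cells without growth and 100% = 10 µM 1-NA-PP1 full growth; higher means more yeast growth rescued from 5-FOA killing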); conditions: S. cerevisiae cbk1-as DSE1-URA3 strain, 5-FOA growth OD615, 2 d; at 50 µM; hits give high values

COc1ccc(-c2nc(-c3ccc(NC(=O)c4ccncc4)cc3)no2)cc1OC
inactive: growth inhibition [1] -3.46% | growth inhibition [2] 9.41% | viability increase [3] 0.06% | viability [4] 42.6% | viability [5] 50.8% | inhibition [6] 2.85% | RAM network inhibition [7] 2.92%

Cc1ccc2oc(=O)c3cnn(CC(=O)NCCN(C)C)c3c2c1
inactive: growth inhibition [1] -13% | growth inhibition [2] -11.6% | viability increase [3] 0.12% | viability [4] 101% | viability [5] 97.7% | inhibition [6] 0.365% | RAM network inhibition [7] 0.55%

CC1CCc2c(sc3ncnc(NCCN4CCOCC4)c23)C1 (stereo not drawn)
inactive: growth inhibition [1] -7.6% | growth inhibition [2] -5.73% | viability increase [3] -6.47% | viability [4] 96.4% | viability [5] 95% | inhibition [6] 1.02% | RAM network inhibition [7] 5.28%

CCC(C)Sc1nc2c(cnn2-c2ccc(C)c(C)c2)c(=O)[nH]1 (stereo not drawn)
inactive: growth inhibition [1] -5.49% | growth inhibition [2] 1.98% | viability increase [3] -3.4% | viability [4] 73% | viability [5] 75.9% | inhibition [6] 3.72% | RAM network inhibition [7] -0.06%

Nc1ccccc1-c1nnc(SCc2ccccc2F)[nH]c1=O
inactive: growth inhibition [1] -8.6% | growth inhibition [2] 6.34% | viability increase [3] 2.02% | viability [4] 95.9% | viability [5] 89.9% | inhibition [6] 0.695% | RAM network inhibition [7] 4.24%

Cc1ccc(C2/C(=C(/O)c3ccc(Cl)cc3)C(=O)C(=O)N2CC2CCCO2)o1 (stereo not drawn)
inactive: growth inhibition [1] -7.4% | growth inhibition [2] 12.5% | viability increase [3] -3.2% | viability [4] 95.1% | viability [5] 96.4% | inhibition [6] 0.77% | RAM network inhibition [7] -0.36%

CCOC(=O)CNC(=O)c1cn(CC(C)C)c(=O)c2cc(OC)c(OC)cc12
inactive: growth inhibition [1] -5.46% | growth inhibition [2] -6.08% | viability increase [3] -1.77% | viability [4] 105% | viability [5] 101% | inhibition [6] -0.375% | RAM network inhibition [7] 4.17%

CC1(C)CC(=O)C2=C(C1)Nc1ccccc1NC2c1nc2ccccc2[nH]1 (stereo not drawn)
inactive: growth inhibition [1] -10.1% | growth inhibition [2] 1.04% | viability increase [3] -3.97% | viability [4] 100% | viability [5] 95.7% | inhibition [6] 1.65% | RAM network inhibition [7] 1.45%

COC(=O)c1cc(NC(=O)c2nccnc2C(=O)O)cc(C(=O)OC)c1
inactive: growth inhibition [1] -10.9% | growth inhibition [2] 3.16% | viability increase [3] -1.21% | viability [4] 90.4% | viability [5] 98% | inhibition [6] -0.12% | RAM network inhibition [7] -1.46%

CCOC(=O)N1CCC(NC(=O)Cn2nc(Cc3ccncc3)c3ccccc3c2=O)CC1
inactive: growth inhibition [1] -6.68% | growth inhibition [2] 3.71% | viability increase [3] -0.79% | viability [4] 94% | viability [5] 95.7% | inhibition [6] -0.58% | RAM network inhibition [7] 0.52%

Cc1ccc(-n2ncc3c(NCCCn4ccnc4)ncnc32)c(C)c1
inactive: growth inhibition [1] -3.41% | growth inhibition [2] -7.83% | viability increase [3] -0.58% | viability [4] 88.8% | viability [5] 90.6% | inhibition [6] 1.5% | RAM network inhibition [7] 2.5%

CC(C)C12CN3CC(C(C)C)(CN(C1)C3c1ccccc1)C2O (stereo not drawn)
inactive: growth inhibition [1] 6% | growth inhibition [2] 2.74% | viability increase [3] -1.42% | viability [4] 96.2% | viability [5] 93.6% | inhibition [6] 1.8% | RAM network inhibition [7] 3.93%

O=C(Nc1ccccc1C(=O)N1CCN(Cc2ccccc2)CC1)c1ccccn1
inactive: growth inhibition [1] -4.94% | growth inhibition [2] -10.1% | viability increase [3] -2.39% | viability [4] 93.3% | viability [5] 96.2% | inhibition [6] -0.045% | RAM network inhibition [7] 6.33%

CCOC(=O)C1=C(SCC(=O)Nc2ccccc2)NC(=O)C(C#N)C12CCCCC2 (stereo not drawn)
inactive: growth inhibition [1] -8.66% | growth inhibition [2] -7.72% | viability increase [3] -2.95% | viability [4] 85.1% | viability [5] 91.5% | inhibition [6] 1.71% | RAM network inhibition [7] 2.44%

COC(=O)C1=C(C)N(C)C(C)=C(C(=O)OC)C1c1ccccc1C
inactive: growth inhibition [1] -18.8% | growth inhibition [2] -21.1% | viability increase [3] -0.42% | viability [4] 94.6% | viability [5] 87.7% | inhibition [6] 0.365% | RAM network inhibition [7] 3.87%

Cc1cnc(C(=O)OCC(=O)Nc2ccc(Cl)cc2)cn1
inactive: growth inhibition [1] -19% | growth inhibition [2] -21% | viability increase [3] -2.99% | viability [4] 101% | viability [5] 92.8% | inhibition [6] 3.85% | RAM network inhibition [7] 3.15%

N#Cc1c(SCC(N)=O)nc2c(c1-c1ccc(O)cc1)CCCC2
inactive: growth inhibition [1] -15.2% | growth inhibition [2] -15.6% | viability increase [3] -1.33% | viability [4] 94.5% | viability [5] 93.6% | inhibition [6] 3.51% | RAM network inhibition [7] 4.51%

Cc1cc(NC(=O)COn2nnc3ccc(Cl)cc32)no1
inactive: growth inhibition [1] -6.7% | growth inhibition [2] 1.51% | viability increase [3] 1.22% | viability [4] 94.3% | viability [5] 91.2% | inhibition [6] 0.535% | RAM network inhibition [7] 2.19%

COc1cccc(Cn2nnc(C(=O)NCc3ccc(F)cc3)c2N)c1
inactive: growth inhibition [1] -5.24% | growth inhibition [2] -6.34% | viability increase [3] -1.74% | viability [4] 95% | viability [5] 85.6% | inhibition [6] 0.99% | RAM network inhibition [7] 3.37%

COC(=O)c1sc(NC(=O)C2CCCCC2C(=O)O)c(C(=O)OC)c1C (stereo not drawn)
inactive: growth inhibition [1] -5.95% | growth inhibition [2] 0.13% | viability increase [3] -2.78% | viability [4] 104% | viability [5] 94.6% | inhibition [6] 2.49% | RAM network inhibition [7] 6.27%

CC1CN(C2CC(C)(C)NC(C)(C)C2)CCC1=O (stereo not drawn)
inactive: growth inhibition [1] -5.84% | growth inhibition [2] -0.43% | viability increase [3] 1.05% | viability [4] 96.7% | viability [5] 100% | inhibition [6] -0.505% | RAM network inhibition [7] 5.32%

COc1ccc(NC(=O)CN(c2cc(C)cc(C)c2)S(=O)(=O)c2c(C)noc2C)cc1
inactive: growth inhibition [1] -19.1% | growth inhibition [2] -14.2% | viability increase [3] -2.45% | viability [4] 95.2% | viability [5] 101% | inhibition [6] 0.19% | RAM network inhibition [7] 2.39%

Cc1ccc2oc(=O)c3cnn(CC(=O)N(CCC(C)C)Cc4ccco4)c3c2c1
inactive: growth inhibition [1] -4.76% | growth inhibition [2] -1.21% | viability increase [3] -3.21% | viability [4] 88.5% | viability [5] 87.3% | inhibition [6] 0.29% | RAM network inhibition [7] 5.23%

COc1ccc(CNC(=O)CCCNS(=O)(=O)c2cccc3nonc23)cc1
inactive: growth inhibition [1] 1.99% | growth inhibition [2] -22.1% | viability increase [3] -2.08% | viability [4] 92.3% | viability [5] 96.7% | inhibition [6] 1.31% | RAM network inhibition [7] 7.37%
